Data on eight compounds can be found in ChEMBL document CHEMBL1151255, “Cyclic peptides from a Ruegeria strain of bacteria associated with the sponge Suberites domuncula” (2004).

One assay has as its system Saccharomyces cerevisiae. The experiment in a line: Antimicrobial activity against Saccharomyces cerevisiae. In kind it is functional, organism-based. A digest of the protocol: (§1)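 MIC by twofold serial dilution in duplicate, top concentration 50 μg/mL. Test strains were B. subtilis subsp. spizizenii DSM 347, E. coli DSM 498 and S. cerevisiae DSM 70449. Growth was scored after 48 h at each strain's optimal growth temperature. Gentamycin and nystatin served as controls.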

The subject of a further assay is Escherichia coli. The assay can be described thus: Antimicrobial activity against Escherichia coli. In kind it is functional, organism-based. An outline of the steps: as §1
The next assay concerns Bacillus spizizenii. The assay can be described thus: Antimicrobial activity against Bacillus subtilis subsp. spizizenii. The class given is functional. A digest of the protocol:
as §1

Structures are written as SMILES. ≈ marks a conversion by molar mass, not a printed value. Calls of active or inactive are those of the source. No cut-off for these calls is given here. Where a SMILES comes first, the peptide text is derived from it.

For the compound `C[C@@H]1NC(=O)[C@H]2C[C@@H](O)CN2C1=O`, the outcome in the assay on Saccharomyces cerevisiae, in the assay on Escherichia coli and in the assay with Bacillus spizizenii was inactive.

As to `O=C1[C@@H]2C[C@@H](O)CN2C(=O)[C@@H]2CCCN12`, the result with Saccharomyces cerevisiae, in the assay with Escherichia coli and with Bacillus spizizenii was inactive.

Broadly, the MIC is the lowest concentration that inhibits growth of the organism. A higher MIC goes with weaker potency. Take `O=C(O)CC[C@@H]1NC(=O)[C@@H]2CCCN2C(=O)[C@H](CO)NC(=O)CNC1=O` (cyclo(EGSP)): the result with Saccharomyces cerevisiae and in the assay on Escherichia coli was inactive. This compound also had an MIC in the assay on Bacillus spizizenii of 25 µg/mL (≈ 67.5 µM).

With `O=C1NCC(=O)N2CCC[C@@H]12`, the result with Saccharomyces cerevisiae, with Escherichia coli and in the assay with Bacillus spizizenii was inactive.

Regarding `C[C@@H]1NC(=O)[C@@H]2C[C@@H](O)CN2C1=O`, the result in the assay with Saccharomyces cerevisiae, with Escherichia coli and in the assay on Bacillus spizizenii was inactive.

With `O=C1CCCNC(=O)CN1`, the result in the assay with Saccharomyces cerevisiae, in the assay with Escherichia coli and in the assay with Bacillus spizizenii was inactive.

For the compound `O=C(O)CC[C@@H]1NC(=O)[C@@H]2CCCN2C(=O)[C@H](CCC(=O)O)NC(=O)[C@@H]2CCCN2C1=O` (cyclo(EPEP)), the outcome in the assay with Saccharomyces cerevisiae, in the assay with Escherichia coli and in the assay on Bacillus spizizenii was inactive.

In the case of `O=C(O)CC[C@@H]1NC(=O)[C@@H]2CCCN2C(=O)CNC1=O` (cyclo(Glu-Gly-Pro)), the outcome in the assay on Saccharomyces cerevisiae and with Escherichia coli was inactive. In the assay with Bacillus spizizenii, this compound showed an MIC of 50 µg/mL (≈ 177 µM).
